Results pooled from the literature.
Protocols differ between the studies behind these lines.
Target: BMP-2-inducible protein kinase (BMP2K, Homo sapiens, UniProt Q9NSY1)

Cn1nc(C(=O)NCc2ccc(C(=O)O)cc2)cc1-c1ccc2[nH]ccc2c1
remaining binding (cell-free assay; competition with immobilised ligand; 0.1 µM): 82%

Cc1nn(CC(F)(F)F)cc1Nc1ncc(C2CC2)c(NCc2ccc(S(N)(=O)=O)cc2)n1
remaining activity (enzyme activity; inhibitor; radiometric; 1 µM): 94%

Cc1ccc(C(=O)Nc2ccc(CN3CCN(C)CC3)c(C(F)(F)F)c2)cc1C#Cc1cnc2cccnn12
remaining activity (enzyme activity; inhibitor; 23.5 nM): 95%

CN(CCCC(F)(F)F)c1nccc(-c2cnn3ncccc23)n1
remaining binding (binding; 1 µM): 100%

Cn1c2c(Cl)c(Cl)ccc2c2cc[nH]c(=O)c21
ΔTm (thermal stability; DSF; 10 µM): > 8 °C

N#CC1(c2ccccn2)CCN(Cc2cc(C(=O)N3CCCC3)c(=O)n3ccccc23)CC1
remaining binding (cell-free assay; competition with immobilised ligand; 1 µM): 92%

CN1CCc2cc(Nc3ncc(C4CC4)c(NCCCNC(=O)C4CCC4)n3)ccc2C1
remaining activity (enzyme activity; inhibitor; radiometric; 1 µM): 3%

Nc1ncnc2occ(-c3ccc(NC(=O)Nc4cc(C(F)(F)F)ccc4F)cc3)c12
remaining signal (cell-free assay; inhibitor; 20 µM): 59%

NS(=O)(=O)c1ccc(CNc2ccnc(Nc3cccc(CN4CCOCC4)c3)n2)cc1
remaining activity (enzyme activity; inhibitor; radiometric; 1 µM): 51%

Cc1ccc(C(=O)NCc2ccsc2)cc1C#Cc1cn(C(C)C)c2ncnc(N)c12
activity vs control (enzyme activity; inhibitor; 1 µM): 128%
